From article PMC3170876 (Chemmedchem, 2011) come the findings set out here.

One data set concerns the target mouse 11β-HSD1 (Mus musculus, UniProt P50172). Kind of data set: Inhibition of mouse 11β-HSD1. Type of data set: cell-based.
For data set [1], the target named is T1, human cytochrome P450 1A2 (Homo sapiens, UniProt P05177).
T1 sequence (P05177 1-516): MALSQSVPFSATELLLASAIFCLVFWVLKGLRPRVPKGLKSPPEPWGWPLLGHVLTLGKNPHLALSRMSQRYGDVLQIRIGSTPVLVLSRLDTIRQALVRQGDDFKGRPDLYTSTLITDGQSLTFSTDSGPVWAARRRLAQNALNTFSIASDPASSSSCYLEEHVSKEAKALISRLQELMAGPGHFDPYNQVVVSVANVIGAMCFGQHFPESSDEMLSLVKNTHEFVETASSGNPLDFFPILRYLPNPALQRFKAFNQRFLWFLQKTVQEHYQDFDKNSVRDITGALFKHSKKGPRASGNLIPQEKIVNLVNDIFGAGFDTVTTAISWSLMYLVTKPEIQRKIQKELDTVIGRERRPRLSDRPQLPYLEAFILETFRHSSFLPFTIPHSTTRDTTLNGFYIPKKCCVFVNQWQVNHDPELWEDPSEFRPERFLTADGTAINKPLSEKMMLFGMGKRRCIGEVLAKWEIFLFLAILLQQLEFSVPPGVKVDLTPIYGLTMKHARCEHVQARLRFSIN
Description: Inhibition of human cytochrome P450 1A2. Type of data set: in vitro ADME. In outline: (§1)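 Human CYP450 isoform inhibition (1A2, 2C9, 2C19, 2D6, 3A4) measured as IC50 or as percent inhibition at 10 μm test compound. For 3A4, two probe substrates were used separately: 7-benzyloxy-trifluoromethylcoumarin (BFC) and […] (BQ). Each value is the mean of two measurements.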

Data set [2] concerns the target human cytochrome P450 3A4 (Homo sapiens, UniProt P08684). Kind of data set: Inhibition of human cytochrome P450 3A4. The format is in vitro ADME. To be noted: IC50 CYP450 3A4-BQ, substrate BQ; mean of two measurements. In outline: as §1
The next data set concerns the target human 11β-HSD1 (Homo sapiens, UniProt P28845). Description: 11β-HSD1 inhibition cellular assay. Type of data set: cell-based. To be noted: IC50, human 11β-HSD1, HEK293 cell line transfected with human HSD11B1 gene; mean of three measurements, variance less than 20 %.
Data set [3] concerns the target human cytochrome P450 2C19 (Homo sapiens, UniProt P33261). Description: Inhibition of human cytochrome P450 2C19. Type of data set: in vitro ADME. In outline: as §1
Data set [4] is described as follows: Membrane permeability in the Caco-2 cell model. To be noted: human. Type of data set: in vitro ADME. In outline: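 Caco-2 monolayer permeability. Test compound was applied at 20 μm, and the apparent permeability coefficient (Papp) was determined in the apical-to-basolateral direction.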
(In general: Caco-2 monolayers are a common model of the intestinal barrier.)

A short description of data set [5]: Metabolic stability in human liver microsomes. The format is in vitro ADME. To be noted: 37 °C, NADPH, 40 min incubation, mean of two experiments. In outline:
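Parent compound was incubated with human liver microsomes plus NADPH cofactor at 37 °C for 40 min. Loss of parent was followed by HPLC, and half-life and intrinsic clearance were calculated from the depletion. Values are the mean of two experiments.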

The next data set deals with T2, 17β-HSD1 (Homo sapiens, UniProt P14061).
T2 sequence (P14061 1-328): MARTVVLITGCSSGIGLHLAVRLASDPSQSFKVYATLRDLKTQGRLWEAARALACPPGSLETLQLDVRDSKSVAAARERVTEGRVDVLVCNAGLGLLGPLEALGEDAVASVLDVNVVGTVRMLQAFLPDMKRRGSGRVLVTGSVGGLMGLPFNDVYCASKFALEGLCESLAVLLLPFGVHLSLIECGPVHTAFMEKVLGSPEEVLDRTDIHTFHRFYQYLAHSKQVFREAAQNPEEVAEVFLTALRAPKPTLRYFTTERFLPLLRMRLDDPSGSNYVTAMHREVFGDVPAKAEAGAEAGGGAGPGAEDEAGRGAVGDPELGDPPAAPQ
Kind of data set: Selectivity: inhibition of 17β-HSD1. To be noted: at a concentration of 10 μM (data not shown).

The target of the next data set is T3, human 11β-HSD2 (Homo sapiens, UniProt P80365).
T3 sequence (P80365 1-405): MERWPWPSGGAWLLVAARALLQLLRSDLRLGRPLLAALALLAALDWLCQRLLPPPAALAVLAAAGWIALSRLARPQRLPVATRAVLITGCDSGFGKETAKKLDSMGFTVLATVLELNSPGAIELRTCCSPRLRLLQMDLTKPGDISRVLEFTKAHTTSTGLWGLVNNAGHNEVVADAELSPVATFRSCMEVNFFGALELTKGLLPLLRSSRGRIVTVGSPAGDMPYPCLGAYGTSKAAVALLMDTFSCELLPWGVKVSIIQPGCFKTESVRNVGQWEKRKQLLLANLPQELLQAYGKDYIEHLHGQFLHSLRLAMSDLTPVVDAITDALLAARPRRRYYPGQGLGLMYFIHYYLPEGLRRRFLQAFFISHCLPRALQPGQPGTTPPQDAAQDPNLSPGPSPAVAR
Kind of data set: Selectivity: inhibition of human 11β-HSD2. To be noted: at a concentration of 10 μM (data not shown). The format is cell-based.

Data set [6] addresses human cytochrome P450 2D6 (Homo sapiens, UniProt P10635). Kind of data set: Inhibition of human cytochrome P450 2D6. Type of data set: in vitro ADME. In outline: as §1
Data set [7] deals with human cytochrome P450 2C9 (Homo sapiens, UniProt P11712). Kind of data set: Inhibition of human cytochrome P450 2C9. Type of data set: in vitro ADME. In outline: as §1
human cytochrome P450 2C9, sequence (P11712 whole entry): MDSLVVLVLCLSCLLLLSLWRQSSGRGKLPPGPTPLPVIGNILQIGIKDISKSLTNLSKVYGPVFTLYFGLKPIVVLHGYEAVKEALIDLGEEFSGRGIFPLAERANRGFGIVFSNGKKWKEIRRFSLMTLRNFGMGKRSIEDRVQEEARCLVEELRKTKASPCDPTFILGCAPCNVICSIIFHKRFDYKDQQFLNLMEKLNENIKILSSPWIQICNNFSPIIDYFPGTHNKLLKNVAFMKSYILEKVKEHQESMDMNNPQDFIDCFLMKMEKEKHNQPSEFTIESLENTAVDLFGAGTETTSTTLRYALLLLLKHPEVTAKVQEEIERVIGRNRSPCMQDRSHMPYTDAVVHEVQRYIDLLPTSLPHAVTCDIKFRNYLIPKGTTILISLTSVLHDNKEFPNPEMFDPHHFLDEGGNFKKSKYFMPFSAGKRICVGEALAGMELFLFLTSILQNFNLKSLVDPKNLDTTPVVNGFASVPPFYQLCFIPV

human cytochrome P450 2C19, sequence (P33261 whole entry): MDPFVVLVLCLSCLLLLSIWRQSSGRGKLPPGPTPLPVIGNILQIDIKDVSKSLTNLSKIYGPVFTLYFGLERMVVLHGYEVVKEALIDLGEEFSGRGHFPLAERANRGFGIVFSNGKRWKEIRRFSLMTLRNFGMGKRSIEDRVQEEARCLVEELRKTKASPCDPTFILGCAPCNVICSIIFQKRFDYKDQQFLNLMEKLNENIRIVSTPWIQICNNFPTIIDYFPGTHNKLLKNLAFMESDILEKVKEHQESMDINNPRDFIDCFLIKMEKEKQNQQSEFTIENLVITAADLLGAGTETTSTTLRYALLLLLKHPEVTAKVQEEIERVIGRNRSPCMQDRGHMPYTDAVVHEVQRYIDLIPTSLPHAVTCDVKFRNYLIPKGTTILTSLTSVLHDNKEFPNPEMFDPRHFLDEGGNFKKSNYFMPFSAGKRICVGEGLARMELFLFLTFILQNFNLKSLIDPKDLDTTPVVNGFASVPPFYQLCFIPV
human cytochrome P450 3A4, sequence (P08684 whole entry): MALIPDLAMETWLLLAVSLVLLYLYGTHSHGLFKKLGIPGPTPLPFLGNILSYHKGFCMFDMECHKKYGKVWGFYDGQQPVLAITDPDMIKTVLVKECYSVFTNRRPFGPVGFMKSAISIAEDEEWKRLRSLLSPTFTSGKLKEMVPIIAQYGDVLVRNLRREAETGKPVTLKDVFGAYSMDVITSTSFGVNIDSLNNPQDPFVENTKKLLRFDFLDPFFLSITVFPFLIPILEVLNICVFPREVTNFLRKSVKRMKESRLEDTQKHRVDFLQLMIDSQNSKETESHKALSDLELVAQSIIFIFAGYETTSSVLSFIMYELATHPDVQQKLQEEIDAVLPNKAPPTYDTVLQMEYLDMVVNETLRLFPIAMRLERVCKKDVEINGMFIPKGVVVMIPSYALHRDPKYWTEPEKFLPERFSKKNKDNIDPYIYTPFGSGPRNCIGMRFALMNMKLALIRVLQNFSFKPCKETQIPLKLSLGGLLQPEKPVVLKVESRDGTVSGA
mouse 11β-HSD1, sequence (P50172 whole entry): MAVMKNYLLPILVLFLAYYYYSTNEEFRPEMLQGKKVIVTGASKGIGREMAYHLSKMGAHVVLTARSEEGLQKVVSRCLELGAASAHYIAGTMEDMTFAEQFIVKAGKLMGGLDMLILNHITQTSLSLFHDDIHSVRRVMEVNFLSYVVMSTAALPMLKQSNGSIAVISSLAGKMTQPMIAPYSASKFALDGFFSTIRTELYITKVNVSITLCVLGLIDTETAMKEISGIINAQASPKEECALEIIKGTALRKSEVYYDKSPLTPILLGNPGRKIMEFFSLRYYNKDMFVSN
human 11β-HSD1, sequence (P28845 whole entry): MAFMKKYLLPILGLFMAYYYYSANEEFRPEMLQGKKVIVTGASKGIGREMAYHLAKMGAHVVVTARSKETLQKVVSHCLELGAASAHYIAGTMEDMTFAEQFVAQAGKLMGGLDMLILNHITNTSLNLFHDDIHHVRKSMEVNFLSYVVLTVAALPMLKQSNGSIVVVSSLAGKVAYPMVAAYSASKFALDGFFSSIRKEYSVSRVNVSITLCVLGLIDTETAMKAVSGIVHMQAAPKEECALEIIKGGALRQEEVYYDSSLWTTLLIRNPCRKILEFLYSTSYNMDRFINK
human cytochrome P450 2D6, sequence (P10635 whole entry): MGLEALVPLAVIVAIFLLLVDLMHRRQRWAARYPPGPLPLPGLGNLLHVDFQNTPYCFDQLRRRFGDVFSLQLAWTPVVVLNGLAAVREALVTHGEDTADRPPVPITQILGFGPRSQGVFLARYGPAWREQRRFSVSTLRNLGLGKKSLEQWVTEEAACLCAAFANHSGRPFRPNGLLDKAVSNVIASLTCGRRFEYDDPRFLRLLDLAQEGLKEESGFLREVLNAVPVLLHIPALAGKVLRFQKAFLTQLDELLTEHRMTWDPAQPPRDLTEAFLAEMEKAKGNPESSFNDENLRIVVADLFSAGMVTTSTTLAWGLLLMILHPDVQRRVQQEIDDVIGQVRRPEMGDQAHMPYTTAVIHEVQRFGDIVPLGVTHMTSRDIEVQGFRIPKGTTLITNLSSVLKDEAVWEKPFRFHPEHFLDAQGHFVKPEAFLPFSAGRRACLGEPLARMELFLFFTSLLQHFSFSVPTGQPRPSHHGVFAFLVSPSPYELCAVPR

In general, melting point refers to the temperature of the solid-liquid transition. One may read the IC50 as the concentration that inhibits the measured activity by half. A lower IC50 goes with higher potency. As usually defined, the Papp A→B is the apparent permeability from the apical to the basolateral side of a cell layer. High values mean ready permeation, low ones poor permeation. In turn, `O=C(C[S+]([O-])Cc1cccs1)C12CC3CC(CC(C3)C1)C2` (stereo not shown) [Compound 14, 1-(Adamantan-1-yl)-2-(thiophen-2-ylmethanesulfinyl)ethanone] yielded a melting point of 95 to 98 °C. Besides, the IC50 against mouse 11β-HSD1 worked out at 0.02 µM. In data set [1], this molecule showed an IC50 of 33 µM. The molecule also showed an IC50 in [2] of 12 µM. The IC50 at human 11β-HSD1 was below 0.05 µM. The IC50 in data set [3] worked out at 30 µM. For the same molecule, in data set [4], the Papp A→B at 20 μM came out at 22 ×10⁻⁶ cm/s.
For `Cn1cnnc1SCC(=O)C12CC3CC(CC(C3)C1)C2` [Compound 28, 1-(Adamantan-1-yl)-2-(4-methyl-4H-[1,2,4]triazol-3-ylsulfanyl)-ethanone], in data set [5], the CLint is 8.7 µL/min/mg. In addition, the IC50 turned out to be 21 µM in data set [1], 62 µM in data set [2] and 3.6 µM in data set [3]. Moreover, the “inhibition against 17β-HSD1” value at 17β-HSD1 is “inactive”. The “inhibition against human 11β-HSD2” value against human 11β-HSD2 is “inactive”.
`Cn1ccnc1[S+]([O-])CC(=O)C12CC3CC(CC(C3)C1)C2` (stereo not shown) [Compound 31, 1-(Adamantan-1-yl)-2-(1-methyl-1H-imidazole-2-sulfinyl)ethanone] gave a melting point of 86 to 89 °C. Also, at mouse 11β-HSD1, the IC50 came out at 0.121 µM. For the same molecule, the “inhibition against 17β-HSD1” value on 17β-HSD1 was “inactive”. At human 11β-HSD1, this molecule gave an IC50 of 0.048 µM. The “inhibition against human 11β-HSD2” value against human 11β-HSD2 was “inactive”. The Papp A→B at 20 μM in data set [4] stood at 44 ×10⁻⁶ cm/s.
`Cc1nnc(S(=O)(=O)CC(=O)C23CC4CC(CC(C4)C2)C3)s1` [Compound 37, 1-(Adamantan-1-yl)-2-(5-methyl-[1,3,4]thiadiazole-2-sulfonyl)ethanone] yielded a melting point of 111 to 113 °C. This molecule also displayed an IC50 in data set [6] above 100 µM. Also, the IC50 in [1] is above 100 µM. Also, it took 11 µM to reach half-maximal inhibition in data set [7] (IC50). The molecule also gave an IC50 in data set [2] of 30 µM. In addition, in data set [3], the IC50 was 17 µM.
